ChEMBL document CHEMBL1153859, “Analogs of JHU75528, a PET ligand for imaging of cerebral cannabinoid receptors (CB1): development of ligands with optimized lipophilicity and binding affinity” (Eur J Med Chem, 2009)
Calls of active or inactive are those of the source. The calls are words filed in the database; no cut-off is given here.

Key:
Cannabinoid receptor 1 [1] = target: T1, Cannabinoid receptor 1 (Homo sapiens, UniProt P21554); test: biochemical; format: cell-based, HEK293
[2] = Octanol-phosphate buffer partition coefficient, log D at pH 7.4 by shake-flask method; format: physicochemical
Method in brief: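 Octanol/phosphate buffer (pH 7.4) partition by conventional shake-flask; logD7.4 reported as mean ± S.D. of independent assays.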

[3] = target: Cannabinoid receptor 1 (Mus musculus) (UniProt P47746); test: Antagonist activity at CB1 receptor in C57/BL6 mouse striatum assessed as blockade of WIN-55212-2 induced inhibition of glutamate release at 3 uM by electrophysiology; format: functional, tissue-based
Cannabinoid receptor 1 (Mus musculus), sequence (P47746 whole entry): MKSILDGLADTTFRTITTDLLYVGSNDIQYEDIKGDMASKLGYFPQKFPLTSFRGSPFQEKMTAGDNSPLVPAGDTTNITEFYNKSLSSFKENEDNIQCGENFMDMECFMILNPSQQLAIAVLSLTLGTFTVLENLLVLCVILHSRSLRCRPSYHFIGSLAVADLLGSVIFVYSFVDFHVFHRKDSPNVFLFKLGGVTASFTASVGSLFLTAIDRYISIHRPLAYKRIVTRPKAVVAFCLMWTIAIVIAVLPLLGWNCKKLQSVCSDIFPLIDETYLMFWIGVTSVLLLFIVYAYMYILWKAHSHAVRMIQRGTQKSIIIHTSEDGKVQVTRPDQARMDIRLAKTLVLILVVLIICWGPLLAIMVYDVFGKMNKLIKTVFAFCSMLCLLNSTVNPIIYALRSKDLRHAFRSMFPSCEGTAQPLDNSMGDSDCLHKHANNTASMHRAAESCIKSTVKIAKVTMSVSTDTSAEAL

[4] = test system: Cannabinoid receptor 1 (Macaca mulatta); test: Binding affinity to Rhesus monkey CB1 receptor assessed as binding potential; settings: tested as the 11C-labelled form
Cannabinoid receptor 1 [5] = target: T1, Cannabinoid receptor 1; test: Binding affinity to human CB1 receptor assessed as binding potential
Mus musculus [6] = test: Binding affinity to CB1 receptor in CD1 mouse brainstem at 200 uCi, iv after 60 mins in presence of rimonabant; format: functional, organism-based; settings: tested as the 11C-labelled form
Method in brief: (§1)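 Controls got vehicle. 15 min later [11C] tracer (~7.4 MBq, ~200 μCi; ~300 GBq/μmol) was given i.v.; n=3 per group. Brains were harvested at 60 min and regions dissected on ice, then γ-counted against injectate standards as %ID/g tissue. Single-factor ANOVA, p ≤ 0.05.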

Mus musculus [7] = test: Binding affinity to CB1 receptor in CD1 mouse hippocampus at 200 uCi, iv after 60 mins in presence of rimonabant; format: functional, organism-based; settings: tested as the 11C-labelled form
Method in brief: as §1

T1 sequence (P21554 whole entry): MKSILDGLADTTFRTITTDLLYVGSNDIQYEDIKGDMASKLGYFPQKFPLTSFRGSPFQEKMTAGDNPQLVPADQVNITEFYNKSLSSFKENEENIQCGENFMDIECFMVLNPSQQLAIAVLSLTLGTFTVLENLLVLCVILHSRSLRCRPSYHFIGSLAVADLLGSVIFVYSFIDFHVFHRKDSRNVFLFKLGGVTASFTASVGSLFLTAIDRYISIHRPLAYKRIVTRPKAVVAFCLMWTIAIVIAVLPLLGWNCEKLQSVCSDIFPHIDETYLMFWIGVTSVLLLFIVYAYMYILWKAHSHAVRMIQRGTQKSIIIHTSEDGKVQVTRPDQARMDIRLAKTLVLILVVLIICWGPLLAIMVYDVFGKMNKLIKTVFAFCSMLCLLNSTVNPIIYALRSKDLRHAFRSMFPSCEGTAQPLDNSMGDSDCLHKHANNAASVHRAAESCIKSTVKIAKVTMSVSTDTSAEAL

Row | Compound | Ki (Cannabinoid receptor 1 [1]) | logD [2] | other results
1 | N#Cc1c(C(=O)NN2CCCCC2)nn(-c2ccc(Cl)cc2Cl)c1-c1ccc(Cl)cc1 | 24 nM | 3.5 | –
2 | N#Cc1c(C(=O)NN2CCOCC2)nn(-c2ccc(Cl)cc2Cl)c1-c1ccc(I)cc1 | 131 nM | 3.2 | –
3 | COc1ccc(-c2c(C#N)c(C(=O)NN3CCCCC3)nn2-c2ccc(Cl)cc2Cl)cc1 [JHU-75528] | 11 nM | – | Activity [3]: Active; Activity [4]: 0.6
4 | Cc1c(C(=O)NN2CCOCC2)nn(-c2ccc(Cl)cc2Cl)c1-c1ccc(I)cc1 | – | – | Activity (Cannabinoid receptor 1 [5]; tested as the 123I-labelled form): 0.21; Activity (Cannabinoid receptor 1 [5]; tested as the 124I-labelled form): 0.37
5 | N#Cc1c(C(=O)NN2CCOCC2)nn(-c2ccc(Cl)cc2Cl)c1-c1ccc(Br)cc1 | > 1000 nM | 3.1 | –
6 | COc1ccc(-c2c(C#N)c(C(=O)NN3CCCCC3)nn2-c2ccccc2Br)cc1 | 4.7 nM | 3.4 | –
7 | COc1ccc(-c2c(C#N)c(C(=O)NN3CCCCC3)nn2-c2ccc(F)cc2Br)cc1 | 32 nM | 2.9 | –
8 | COc1ccc(-c2c(C#N)c(C(=O)NN3CCCC3)nn2-c2ccc(Cl)cc2Cl)cc1 | 2 nM | – | Activity (Mus musculus [6]): Active; Activity (Mus musculus [7]): inactive
9 | N#Cc1c(C(=O)NN2CCCCC2)nn(-c2ccc(Cl)cc2Cl)c1-c1ccc(OCF)cc1 | 10.3 nM | 2.9 | –
10 | COc1ccc(-c2c(C#N)c(C(=O)NN3CCCCC3)nn2-c2ccc(F)cc2Cl)cc1 | 13 nM | 2.8 | –
11 | CCCCCCC(C)(C)c1cc(O)c2c(c1)OC(C)(C)[C@@H]1CC=C(CO)C[C@@H]21 | 1.5 nM | – | –
12 | COc1ccc(-c2c(C(N)=O)c(C(=O)NN3CCCCC3)nn2-c2ccccc2Br)cc1 | > 10000 nM | 2.5 | –
13 | N#Cc1c(C(=O)NN2CCCCC2)nn(-c2ccc(Cl)cc2Cl)c1-c1ccc(I)cc1 | 33 nM | 3.9 | –
14 | N#Cc1c(C(=O)NN2CCCCC2)nn(-c2ccc(Cl)cc2Cl)c1-c1ccc(Br)cc1 | 14 nM | 3.7 | –
